Consider seven compounds from ChEMBL document CHEMBL2424622, “Development of amino-pyrimidine inhibitors of c-Jun N-terminal kinase (JNK): kinase profiling guided optimization of a 1,2,3-benzotriazole lead” (Bioorg Med Chem Lett, 2013).

Assay [1] addresses Tyrosine-protein kinase HCK (Homo sapiens) (UniProt P08631). Description: Competitive binding affinity to HCK (unknown origin) at 10 uM in presence of ATP relative to control. Summed up: (§1)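 In vitro ATP-site competition binding assay, part of profiling against a diverse panel of 128 kinases. Each compound was tested at a single concentration of 10 µM. Kinome selectivity was summarized as S15 selectivity scores.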

Assay [2] has as its target 5'-AMP-activated protein kinase catalytic subunit alpha-1 (Homo sapiens) (UniProt Q13131). As to the kind of experiment: Competitive binding affinity to AMPKalpha1 (unknown origin) at 10 uM in presence of ATP relative to control.
Assay [3] deals with Dual specificity protein kinase CLK3 (Homo sapiens) (UniProt P49761). As to the kind of experiment: Competitive binding affinity to CLK3 (unknown origin) at 10 uM in presence of ATP relative to control.
Assay [4] addresses RAF proto-oncogene serine/threonine-protein kinase (Homo sapiens) (UniProt P04049). As to the kind of experiment: Competitive binding affinity to RAF1 (unknown origin) at 10 uM in presence of ATP relative to control. Summed up: (§2)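 In vitro ATP-site competition binding assay across a diverse panel of 128 kinases, with compound tested at a single concentration. Kinase selectivity scores (S15) were calculated from the panel profiles.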

Assay [5] has as its target Tyrosine-protein kinase JAK1 (Homo sapiens) (UniProt P23458). Description: Competitive binding affinity to JAK1 kinase domain 1 (unknown origin) at 10 uM in presence of ATP relative to control. Summed up:
as §1

Assay [6] deals with Death-associated protein kinase 2 (Homo sapiens, UniProt Q9UIK4). As to the kind of experiment: Competitive binding affinity to DAPK2 (unknown origin) at 10 uM in presence of ATP relative to control. Summed up: (§3)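 In vitro ATP-site competition binding assay across a diverse panel of 128 kinases, with each compound tested at a single concentration. Kinase binding is expressed relative to control.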

Assay [7] deals with Ribosomal protein S6 kinase alpha-3 (Homo sapiens) (UniProt P51812). Description: Competitive binding affinity to RPS6KA3 domain 1 (unknown origin) at 10 uM in presence of ATP relative to control. Summed up:
as §2

Assay [8] concerns the target T1, Tyrosine-protein kinase ITK/TSK (Homo sapiens) (UniProt Q08881).
T1 sequence (whole entry): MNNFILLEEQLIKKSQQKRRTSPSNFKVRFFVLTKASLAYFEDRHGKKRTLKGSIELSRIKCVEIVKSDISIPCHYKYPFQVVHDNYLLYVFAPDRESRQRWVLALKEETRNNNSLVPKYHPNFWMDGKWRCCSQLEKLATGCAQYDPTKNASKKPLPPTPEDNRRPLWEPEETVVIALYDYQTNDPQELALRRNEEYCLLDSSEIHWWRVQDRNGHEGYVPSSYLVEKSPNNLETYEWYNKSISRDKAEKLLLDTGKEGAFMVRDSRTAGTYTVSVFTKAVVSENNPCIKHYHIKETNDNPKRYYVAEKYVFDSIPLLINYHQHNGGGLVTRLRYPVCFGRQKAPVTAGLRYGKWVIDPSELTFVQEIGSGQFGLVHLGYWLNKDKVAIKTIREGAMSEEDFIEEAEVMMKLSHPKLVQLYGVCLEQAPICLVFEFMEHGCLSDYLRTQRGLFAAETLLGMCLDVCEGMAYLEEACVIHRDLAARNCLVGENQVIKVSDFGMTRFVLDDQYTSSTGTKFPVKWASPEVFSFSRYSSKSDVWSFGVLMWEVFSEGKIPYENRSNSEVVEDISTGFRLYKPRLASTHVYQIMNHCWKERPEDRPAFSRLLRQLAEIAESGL
Description: Competitive binding affinity to ITK (unknown origin) at 10 uM in presence of ATP relative to control. Summed up:
as §1

The target in assay [9] is Leukocyte tyrosine kinase receptor (Homo sapiens) (UniProt P29376). Description: Competitive binding affinity to LTK (unknown origin) at 10 uM in presence of ATP relative to control. Summed up:
as §1

Assay [10] addresses Fibroblast growth factor receptor 1 (Homo sapiens) (UniProt P11362). Description: Competitive binding affinity to FGFR1 (unknown origin) at 10 uM in presence of ATP relative to control. Summed up: as §1
For assay [11], the target named is Ribosomal protein S6 kinase alpha-5 (Homo sapiens) (UniProt O75582). Description: Competitive binding affinity to RPS6KA5 kinase domain 1 (unknown origin) at 10 uM in presence of ATP relative to control. Summed up:
as §2

In assay [12] the target is Ephrin type-A receptor 5 (Homo sapiens) (UniProt P54756). Description: Competitive binding affinity to EPHA5 (unknown origin) at 10 uM in presence of ATP relative to control. Summed up: as §1
Chain of Ephrin type-A receptor 5 (Homo sapiens) (P54756 whole entry): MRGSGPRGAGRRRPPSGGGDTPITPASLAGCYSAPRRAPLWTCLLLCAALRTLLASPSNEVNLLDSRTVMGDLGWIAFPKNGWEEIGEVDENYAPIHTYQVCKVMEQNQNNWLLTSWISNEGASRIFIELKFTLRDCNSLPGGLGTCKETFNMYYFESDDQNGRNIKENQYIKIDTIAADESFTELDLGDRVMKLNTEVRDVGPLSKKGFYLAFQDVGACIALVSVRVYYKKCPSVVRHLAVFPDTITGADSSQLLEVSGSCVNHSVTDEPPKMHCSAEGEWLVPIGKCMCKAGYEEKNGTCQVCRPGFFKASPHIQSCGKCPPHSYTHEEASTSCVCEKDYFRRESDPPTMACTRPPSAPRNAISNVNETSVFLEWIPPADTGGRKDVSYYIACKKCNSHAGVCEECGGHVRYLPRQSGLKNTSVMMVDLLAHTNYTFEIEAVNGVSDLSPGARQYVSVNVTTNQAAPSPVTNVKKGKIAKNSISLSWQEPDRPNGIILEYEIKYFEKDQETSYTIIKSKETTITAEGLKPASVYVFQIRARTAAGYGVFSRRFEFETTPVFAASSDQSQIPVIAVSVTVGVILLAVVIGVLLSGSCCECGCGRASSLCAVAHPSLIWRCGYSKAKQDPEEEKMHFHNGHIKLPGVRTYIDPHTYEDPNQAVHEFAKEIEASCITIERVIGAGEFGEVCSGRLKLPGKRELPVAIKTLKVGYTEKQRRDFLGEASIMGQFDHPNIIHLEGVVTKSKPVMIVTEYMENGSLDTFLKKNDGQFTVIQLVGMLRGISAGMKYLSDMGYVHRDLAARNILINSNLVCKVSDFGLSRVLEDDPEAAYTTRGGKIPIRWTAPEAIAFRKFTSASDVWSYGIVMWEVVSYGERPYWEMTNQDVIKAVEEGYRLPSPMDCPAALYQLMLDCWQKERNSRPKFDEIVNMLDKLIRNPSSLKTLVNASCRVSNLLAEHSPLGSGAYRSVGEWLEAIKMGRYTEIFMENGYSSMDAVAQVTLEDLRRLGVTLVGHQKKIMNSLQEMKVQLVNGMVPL
Assay [13] deals with Mitogen-activated protein kinase 8 (Homo sapiens, UniProt P45983).
Chain of Mitogen-activated protein kinase 8 (P45983 whole entry): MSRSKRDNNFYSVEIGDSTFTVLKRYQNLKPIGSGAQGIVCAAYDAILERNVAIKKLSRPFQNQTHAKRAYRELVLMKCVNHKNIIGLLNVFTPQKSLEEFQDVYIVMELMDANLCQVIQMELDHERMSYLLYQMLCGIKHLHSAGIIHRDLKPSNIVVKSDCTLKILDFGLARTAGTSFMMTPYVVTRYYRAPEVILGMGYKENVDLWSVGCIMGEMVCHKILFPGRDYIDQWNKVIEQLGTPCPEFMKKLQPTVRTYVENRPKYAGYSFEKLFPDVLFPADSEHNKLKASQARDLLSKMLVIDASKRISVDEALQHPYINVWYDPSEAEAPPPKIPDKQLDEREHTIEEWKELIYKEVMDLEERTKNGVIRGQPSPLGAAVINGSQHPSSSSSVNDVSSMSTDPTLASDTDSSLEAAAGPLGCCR
For assay [14], the target named is Death-associated protein kinase 3 (Homo sapiens, UniProt O43293). As to the kind of experiment: Competitive binding affinity to DAPK3 (unknown origin) at 10 uM in presence of ATP relative to control. Summed up: as §3
Chain of Death-associated protein kinase 3 (O43293 whole entry, looked up): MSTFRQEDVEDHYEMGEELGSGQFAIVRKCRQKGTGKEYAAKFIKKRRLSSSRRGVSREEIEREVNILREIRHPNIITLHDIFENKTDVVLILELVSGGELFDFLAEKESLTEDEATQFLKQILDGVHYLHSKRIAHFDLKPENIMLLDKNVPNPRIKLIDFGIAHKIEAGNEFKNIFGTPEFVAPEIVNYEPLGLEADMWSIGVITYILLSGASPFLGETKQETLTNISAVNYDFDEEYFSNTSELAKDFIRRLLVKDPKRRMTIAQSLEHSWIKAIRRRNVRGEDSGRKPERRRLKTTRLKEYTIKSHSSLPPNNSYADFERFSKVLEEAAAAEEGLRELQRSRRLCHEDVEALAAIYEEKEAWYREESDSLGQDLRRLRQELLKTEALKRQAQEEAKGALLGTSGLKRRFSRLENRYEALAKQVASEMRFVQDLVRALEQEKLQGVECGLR
The target of assay [15] is Protein-tyrosine kinase 2-beta (Homo sapiens) (UniProt Q14289). As to the kind of experiment: Competitive binding affinity to PTK2B (unknown origin) at 10 uM in presence of ATP relative to control. Summed up: as §2
In assay [16] the target is Mast/stem cell growth factor receptor Kit (Homo sapiens) (UniProt P10721). As to the kind of experiment: Competitive binding affinity to KIT (unknown origin) at 10 uM in presence of ATP relative to control. Summed up:
as §1

Assay [17] has as its target T2, Aurora kinase C (Homo sapiens) (UniProt Q9UQB9).
T2 sequence (whole entry): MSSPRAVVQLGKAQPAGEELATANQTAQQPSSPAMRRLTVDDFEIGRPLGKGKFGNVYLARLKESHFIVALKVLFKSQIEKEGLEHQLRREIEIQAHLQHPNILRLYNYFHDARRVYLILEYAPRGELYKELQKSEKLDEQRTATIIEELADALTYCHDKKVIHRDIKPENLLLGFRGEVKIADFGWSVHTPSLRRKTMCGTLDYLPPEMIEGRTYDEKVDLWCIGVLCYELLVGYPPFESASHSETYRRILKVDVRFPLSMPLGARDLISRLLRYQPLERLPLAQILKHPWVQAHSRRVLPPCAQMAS
Description: Competitive binding affinity to AURKC (unknown origin) at 10 uM in presence of ATP relative to control.

The target of assay [18] is Platelet-derived growth factor receptor alpha (Homo sapiens) (UniProt P16234). As to the kind of experiment: Competitive binding affinity to PDGFRA (unknown origin) at 10 uM in presence of ATP relative to control. Summed up: as §2
For assay [19], the target named is Tyrosine-protein kinase Yes (Homo sapiens) (UniProt P07947). Description: Competitive binding affinity to YES (unknown origin) at 10 uM in presence of ATP relative to control. Summed up:
as §2

The structures appear in SMILES notation. pIC50: −log10 of the molar value.

Chain of Fibroblast growth factor receptor 1 (Homo sapiens) (P11362 22-822 limits assumed): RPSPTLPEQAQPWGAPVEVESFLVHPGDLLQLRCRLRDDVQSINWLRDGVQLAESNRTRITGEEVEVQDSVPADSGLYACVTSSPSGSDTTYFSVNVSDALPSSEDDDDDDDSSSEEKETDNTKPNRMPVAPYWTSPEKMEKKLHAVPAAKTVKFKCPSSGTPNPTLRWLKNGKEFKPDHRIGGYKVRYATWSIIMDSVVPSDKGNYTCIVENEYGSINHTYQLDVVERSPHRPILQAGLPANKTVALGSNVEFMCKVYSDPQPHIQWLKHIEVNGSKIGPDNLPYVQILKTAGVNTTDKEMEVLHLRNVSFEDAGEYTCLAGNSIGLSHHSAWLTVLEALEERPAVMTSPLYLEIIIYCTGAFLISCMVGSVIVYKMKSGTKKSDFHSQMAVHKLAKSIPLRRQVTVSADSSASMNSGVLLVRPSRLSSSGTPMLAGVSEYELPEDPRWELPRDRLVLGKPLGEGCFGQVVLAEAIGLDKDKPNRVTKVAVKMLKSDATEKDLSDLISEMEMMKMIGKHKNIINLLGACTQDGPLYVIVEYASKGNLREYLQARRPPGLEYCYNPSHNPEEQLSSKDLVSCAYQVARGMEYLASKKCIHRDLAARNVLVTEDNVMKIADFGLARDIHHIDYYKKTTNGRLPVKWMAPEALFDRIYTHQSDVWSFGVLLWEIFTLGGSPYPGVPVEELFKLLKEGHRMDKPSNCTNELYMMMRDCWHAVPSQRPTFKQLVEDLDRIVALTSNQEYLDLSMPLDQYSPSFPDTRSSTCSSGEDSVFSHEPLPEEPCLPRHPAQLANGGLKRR
Chain of RAF proto-oncogene serine/threonine-protein kinase (Homo sapiens) (P04049 whole entry): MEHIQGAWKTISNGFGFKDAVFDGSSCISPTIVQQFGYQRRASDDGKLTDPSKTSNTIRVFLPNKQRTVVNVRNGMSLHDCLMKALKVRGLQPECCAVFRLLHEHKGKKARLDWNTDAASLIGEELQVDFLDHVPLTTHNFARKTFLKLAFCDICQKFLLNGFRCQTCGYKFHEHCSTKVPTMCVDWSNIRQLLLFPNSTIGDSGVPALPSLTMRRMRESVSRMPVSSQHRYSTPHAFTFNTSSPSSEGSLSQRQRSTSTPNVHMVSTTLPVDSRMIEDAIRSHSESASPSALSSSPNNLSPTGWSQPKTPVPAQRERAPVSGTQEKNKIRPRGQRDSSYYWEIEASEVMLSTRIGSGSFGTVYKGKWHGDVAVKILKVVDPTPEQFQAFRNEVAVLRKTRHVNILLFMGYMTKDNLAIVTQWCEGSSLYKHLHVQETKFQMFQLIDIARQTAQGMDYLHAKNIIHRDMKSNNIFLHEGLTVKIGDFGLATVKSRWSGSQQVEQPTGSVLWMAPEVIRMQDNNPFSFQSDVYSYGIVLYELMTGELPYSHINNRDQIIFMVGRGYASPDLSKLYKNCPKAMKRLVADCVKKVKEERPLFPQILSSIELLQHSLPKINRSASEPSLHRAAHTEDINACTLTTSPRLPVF
Chain of Tyrosine-protein kinase JAK1 (Homo sapiens) (P23458 whole entry, the tested form may be a part): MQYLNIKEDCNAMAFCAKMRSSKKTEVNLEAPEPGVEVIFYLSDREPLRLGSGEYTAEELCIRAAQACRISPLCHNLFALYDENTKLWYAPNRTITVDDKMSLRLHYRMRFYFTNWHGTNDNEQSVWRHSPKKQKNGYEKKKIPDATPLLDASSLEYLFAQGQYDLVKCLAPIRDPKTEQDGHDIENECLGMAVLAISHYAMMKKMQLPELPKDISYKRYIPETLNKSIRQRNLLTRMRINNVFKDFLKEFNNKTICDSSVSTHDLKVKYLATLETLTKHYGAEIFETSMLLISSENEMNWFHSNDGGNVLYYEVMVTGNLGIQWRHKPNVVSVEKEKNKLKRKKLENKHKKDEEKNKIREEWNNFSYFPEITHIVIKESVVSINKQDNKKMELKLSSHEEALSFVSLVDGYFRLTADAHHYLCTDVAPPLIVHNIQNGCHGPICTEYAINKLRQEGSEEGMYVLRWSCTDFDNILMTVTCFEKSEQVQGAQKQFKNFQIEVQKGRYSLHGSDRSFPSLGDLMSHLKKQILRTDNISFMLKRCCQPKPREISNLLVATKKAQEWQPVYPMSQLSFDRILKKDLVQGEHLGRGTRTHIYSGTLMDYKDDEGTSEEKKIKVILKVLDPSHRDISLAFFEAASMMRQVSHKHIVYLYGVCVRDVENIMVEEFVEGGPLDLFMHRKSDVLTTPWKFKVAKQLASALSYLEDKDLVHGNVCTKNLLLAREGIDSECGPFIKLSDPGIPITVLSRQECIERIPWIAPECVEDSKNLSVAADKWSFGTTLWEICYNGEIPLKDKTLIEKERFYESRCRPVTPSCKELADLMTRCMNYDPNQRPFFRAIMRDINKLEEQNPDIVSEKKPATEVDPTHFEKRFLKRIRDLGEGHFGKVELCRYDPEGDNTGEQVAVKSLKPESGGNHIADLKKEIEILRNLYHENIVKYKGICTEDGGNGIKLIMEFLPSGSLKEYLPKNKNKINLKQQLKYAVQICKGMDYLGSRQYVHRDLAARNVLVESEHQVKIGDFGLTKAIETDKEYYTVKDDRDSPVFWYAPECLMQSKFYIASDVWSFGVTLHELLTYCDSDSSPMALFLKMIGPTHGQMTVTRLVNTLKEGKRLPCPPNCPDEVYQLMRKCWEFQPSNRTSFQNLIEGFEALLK
Chain of Tyrosine-protein kinase HCK (Homo sapiens) (P08631 2-526 limits assumed): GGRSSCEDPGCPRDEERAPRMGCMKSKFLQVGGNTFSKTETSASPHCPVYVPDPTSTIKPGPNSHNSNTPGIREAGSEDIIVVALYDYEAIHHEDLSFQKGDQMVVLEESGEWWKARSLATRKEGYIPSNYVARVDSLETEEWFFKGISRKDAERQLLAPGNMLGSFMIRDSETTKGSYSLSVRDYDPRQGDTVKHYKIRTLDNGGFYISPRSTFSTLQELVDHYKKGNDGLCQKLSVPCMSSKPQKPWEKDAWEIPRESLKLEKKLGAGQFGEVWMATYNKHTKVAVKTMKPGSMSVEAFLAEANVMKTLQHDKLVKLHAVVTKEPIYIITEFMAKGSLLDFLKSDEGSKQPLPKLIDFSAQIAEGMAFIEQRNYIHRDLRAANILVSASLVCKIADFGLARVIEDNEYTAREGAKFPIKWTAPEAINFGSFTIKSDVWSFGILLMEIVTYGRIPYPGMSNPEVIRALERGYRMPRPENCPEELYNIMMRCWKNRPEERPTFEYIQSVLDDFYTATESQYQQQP

With `O=C([C@H]1CC[C@H](Nc2nccc(-n3nnc4ccccc43)n2)CC1)N1CCOCC1`, the inhibition in [1], in assay [2], in assay [3], in assay [4], in assay [5] and in assay [6] was under 50% in each case. For the same compound, the inhibition (as a rule, the share of the control response that was lost under treatment) in assay [7] was 90%; in assay [8] it was under 50%; in assay [9] it was under 50%; in [10] it was under 50%; in assay [11], under 50%; in [12] it was under 50%. Besides, the inhibition in assay [14] was 64%; in assay [15], under 50%; in assay [16], 67%; in [17], under 50%; in assay [18], under 50%; in [19], under 50%. For the same compound, in assay [13], the pIC50 (commonly −log10 of the IC50, conventionally taken in molar units) was 7.20.

Regarding `CS(=O)(=O)CCCOc1cccc2c1ccn2-c1ccnc(N[C@H]2CC[C@H](C(=O)N3CCC(O)CC3)CC2)n1`, the inhibition in assay [6] and in assay [14] was over 85% in each case. For the same compound, the pIC50 in [13] is 7.80.

Regarding `O[C@H]1CC[C@H](Nc2nccc(-n3ccc4ccccc43)n2)CC1`, the inhibition in [1], in assay [2], in assay [3], in [4], in assay [5] and in assay [6] was under 50% throughout. Further, the inhibition in assay [7], in [8], in assay [9], in [10], in [11] and in assay [12] was under 50% in each case. Besides, the inhibition in assay [14] is under 50%; in assay [15] it was under 50%; in assay [16], 72%; in [17] it was under 50%; in assay [18], under 50%; in assay [19], under 50%. In addition, the negative logarithm of the IC50 (pIC50) in [13] was 7.19.

Regarding `O[C@H]1CC[C@H](Nc2nccc(-n3ncc4ccccc43)n2)CC1`, the inhibition was under 50% in [1]; under 50% in assay [2]; under 50% in assay [3]; under 50% in [4]; 88% in assay [5]; under 50% in [6]. In addition, the inhibition in assay [7], in assay [8], in assay [9], in [10], in assay [11] and in assay [12] was under 50% each time. Also, the inhibition in [14] is under 50%; in assay [15] it was under 50%; in assay [16], 91%; in [17], under 50%; in assay [18], 72%; in assay [19], under 50%. In addition, in assay [13], the pIC50 is 7.26.

Regarding `O[C@H]1CC[C@H](Nc2nccc(-c3n[nH]c4ccccc34)n2)CC1`, the inhibition in assay [1] was 66%; in assay [2] it was 92%; in assay [3] it was 94%; in assay [4], under 50%; in assay [5], 99%; in [6] it was 94%. Further, the inhibition was 97% in assay [7]; 96% in assay [8]; 100% in [9]; 80% in assay [10]; under 50% in [11]; under 50% in assay [12]. The inhibition in assay [14] was 96%; in assay [15] it was 77%; in [16], 98%; in assay [17], 96%; in [18], 98%; in [19], 78%. This compound also gave a pIC50 in assay [13] of 6.60.

As for `N[C@H]1CC[C@H](Nc2nccc(-n3nnc4ccccc43)n2)CC1`, the inhibition was 78% in [1]; 86% in assay [2]; 94% in [3]; under 50% in assay [4]; under 50% in [5]; 94% in assay [6]. Further, the inhibition was 84% in assay [7]; under 50% in assay [8]; under 50% in [9]; under 50% in [10]; 70% in assay [11]; under 50% in assay [12]. Besides, the inhibition in [14] is 95%; in assay [15] it was under 50%; in assay [16] it was 72%; in [17], 97%; in assay [18] it was under 50%; in [19], under 50%. Besides, the pIC50 in assay [13] was 7.13.

Consider `O[C@H]1CC[C@H](Nc2nccc(-n3nnc4ccccc43)n2)CC1`, for which the inhibition in assay [1] was under 50%; in assay [2], under 50%; in assay [3] it was 82%; in assay [4], under 50%; in assay [5] it was under 50%; in [6], 96%. The inhibition in assay [7] was 77%; in assay [8], under 50%; in assay [9] it was under 50%; in assay [10], under 50%; in assay [11], under 50%; in assay [12] it was under 50%. Besides, the inhibition was 93% in assay [14]; under 50% in assay [15]; 86% in assay [16]; under 50% in assay [17]; under 50% in assay [18]; under 50% in assay [19]. The pIC50 in assay [13] was 7.54.
